According to PMC3286645 (Carbohydrate Research, 2011):
Where two headings read alike, the source gives them in different places.

Key:
[1] = Thermogravimetric analysis; assay type: physicochemical; conditions: TGA; for Temperature of solvent loss: 10 °C/min under nitrogen; for Number of water molecules: from weight loss; for Percent weight loss: solvent loss
Method in brief: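 Instrument calibrated with indium and aluminum. 2.5 mg to 4.5 mg of each test compound in an alumina crucible, heated from 25 °C to 200 °C at 10 °C/min under nitrogen flowing at 2 mL/min; weight loss recorded against temperature.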

[2] = Differential scanning calorimetry; assay type: physicochemical; conditions: DSC; for Mp (transition from solid crystalline phase to liquid crystalline phase): first phase transition; for Cp (clearing point): liquid crystalline phase to liquid melt phase
Method in brief: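 Dry test compounds kept under vacuum against moisture uptake; 1.0 to 1.5 mg weighed into Tzero aluminum pans sealed with hermetic lids, empty sealed pan as reference. Instrument calibrated with indium for temperature and enthalpy. Scanned 20°C to 250°C at 2.5°C/min; phase transitions taken from the thermograms.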

Jurkat cells [3] = experiment: MTS cell viability assay in Jurkat cells; assay type: cell-based
HaCaT cells = experiment: MTS cell viability assay in HaCaT cells; assay type: cell-based, human
Hs27 cells = experiment: MTS cell viability assay in Hs27 cells; assay type: cell-based
[4] = cited from earlier work
Jurkat cells [5] = experiment: Apoptosis assay; assay type: cell-based
[6] = Solubility of stock solutions in DMSO and in cell culture medium; assay type: physicochemical; conditions: 100 mM stock solution in dimethyl sulfoxide
Method in brief: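 Test compounds and the octylthioglucoside reference were each made up as 100 mM stocks in DMSO. Solubility was judged by eye. An aliquot of each stock was added to cell culture medium, vortexed for 5 sec, centrifuged at 1,400 rpm for 1 min, and checked for precipitate. Stocks that precipitated were diluted further before cytotoxicity testing.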

[7] = Jurkat cells, MTS assay, 20 h exposure
[8] = HaCaT cells, MTS assay, 20 h exposure
[9] = Hs27 cells, MTS assay, 20 h exposure

| Structure (SMILES) | Decomposition Temperature [1] [°C] | Temperature of solvent loss [1] [°C] | Number of water molecules [1] | Percent weight loss [1] [%] | toxicity (cell viability) in words (Jurkat cells [3]; [7]) | toxicity (cell viability) in words (Hs27 cells; [9]) | other results |
| --- | --- | --- | --- | --- | --- | --- | --- |
| CCCCCCO[C@@H]1OC[C@@H](O)[C@H](O)[C@H]1O [Compound 9a, Hexyl β-D-xylopyranoside] | 262.8 ± 4.34 | 81.74 ± 0.41 | 0.4 | 2.50±0.66 | – | – | – |
| CCCCCCCCO[C@@H]1OC[C@@H](O)[C@H](O)[C@H]1O [Compound 9b, Octyl β-D-xylopyranoside] | 267.1 ± 9.15 | 85.32 ± 0.55 | 0.5 | 2.35±0.91 | moderate toxicity | moderate toxicity | Mp (transition from solid crystalline phase to liquid crystalline phase) [2]: 72.5 °C; Cp (clearing point) [2]: 99.4 °C; toxicity (cell viability) in words (HaCaT cells; [8]): moderate toxicity; Cp (clearing point) ([4]; reported previously ref 23): 96.9 °C; Mp (transition from solid crystalline phase to liquid crystalline phase) ([4]; reported previously ref 23): 64.5 °C; Cp (clearing point) ([4]; reported previously ref 24): 103.3 °C; Mp (transition from solid crystalline phase to liquid crystalline phase) ([4]; reported previously ref 24): 67.5 °C |
| CCCCCCCCCCO[C@@H]1OC[C@@H](O)[C@H](O)[C@H]1O [Compound 9c, Decyl β-D-xylopyranoside] | 277.2 ± 11.5 | 96.63 ± 0.44 | 0.5 | 2.69±0.07 | moderate toxicity | moderate toxicity | toxicity (cell viability) in words (HaCaT cells; [8]): moderate toxicity |
| CCCCCCCCCCCCO[C@@H]1OC[C@@H](O)[C@H](O)[C@H]1O [Compound 9d, Dodecyl β-D-xylopyranoside] | 290.4 ± 10.5 | 86.35 ± 0.98 | 0.3 | 1.56±0.09 | – | – | – |
| CCCCCCCCCCCCCCO[C@@H]1OC[C@@H](O)[C@H](O)[C@H]1O [Compound 9e, Tetradecyl β-D-xylopyranoside] | 294.8 ± 7.15 | 100.1 ± 2.93 | 0.5 | 1.87±1.08 | – | – | – |
| CCCCCCCCCCCCCCCCO[C@@H]1OC[C@@H](O)[C@H](O)[C@H]1O [Compound 9f, Hexadecyl β-D-xylopyranoside] | – | 103.4 ± 1.95 | 0.3 | 1.24±0.49 | – | – | – |
| O[C@@H]1[C@@H](O)[C@H](OCCC(F)(F)C(F)(F)C(F)(F)C(F)(F)C(F)(F)C(F)(F)F)OC[C@H]1O [Compound 9g, 3,3,4,4,5,5,6,6,7,7,8,8,8-Tridecafluorooctyl β-D-xylopyranoside] | – | 50.57 ± 1.64 | 0.9 | 2.64±0.83 | – | – | Mp (transition from solid crystalline phase to liquid crystalline phase) [2]: 105.1 °C; Cp (clearing point) [2]: 147.0 °C; toxicity (cell viability) in words (Jurkat cells [3]): moderate toxicity; toxicity (cell viability) in words (HaCaT cells): moderate toxicity; toxicity (cell viability) in words (Hs27 cells): moderate toxicity; mode of cell death (Jurkat cells [5]): apoptosis and not necrosis |
| CCCCCCCCS[C@@H]1O[C@H](CO)[C@@H](O)[C@H](O)[C@H]1O [OTG, octylthioglucoside, reference compound] | – | – | – | – | moderate toxicity | moderate toxicity | solubility in DMSO [6]: readily soluble |
